Source: ChEMBL document CHEMBL1641492, “Design, synthesis and biological evaluation of novel L-lysine ureido derivatives as aminopeptidase N inhibitors” (Bioorg Med Chem, 2011)

test system: not listed separately; assay: Antiproliferative activity against human ES2 cells after 48 hrs by MTT assay; type: functional, cell-based; conditions: ES-2, 48 h
Method in brief: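 ES-2 human cells seeded at 5000 per well, adhered 10 h, then exposed to 2500, 500, 100, 20 and 4 µg/mL compound for 48 h. MTT 0.5% solution added, 4 h further incubation, formazan dissolved in DMSO, absorbance at 570 nm. Three independent experiments, mean with SE.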

Compound | IC50 [µM]
O=C(N[C@@H](CCCCNC(=O)OCc1ccccc1)C(=O)NO)N[C@@H](Cc1ccccc1)C(=O)NO | 395
CSCC[C@H](NC(=O)N[C@@H](CCCCNC(=O)OCc1ccccc1)C(=O)NO)C(=O)NO | 356
C[C@H](NC(=O)N[C@@H](CCCCNC(=O)OCc1ccccc1)C(=O)NO)C(=O)NO | 415
CC(C)C[C@H](NC(=O)N[C@@H](CCCCNC(=O)OCc1ccccc1)C(=O)NO)C(=O)NO | 291
CC(C)C[C@H](NC(=O)[C@@H](O)[C@H](N)Cc1ccccc1)C(=O)O [UBENIMEX] | 332

target: T1, Aminopeptidase N (Sus scrofa, UniProt P15145); assay: Inhibition of porcine kidney microsomal APN after 10 mins at room temperature by spectrophotometry; conditions: not given
T1 sequence (P15145 whole entry): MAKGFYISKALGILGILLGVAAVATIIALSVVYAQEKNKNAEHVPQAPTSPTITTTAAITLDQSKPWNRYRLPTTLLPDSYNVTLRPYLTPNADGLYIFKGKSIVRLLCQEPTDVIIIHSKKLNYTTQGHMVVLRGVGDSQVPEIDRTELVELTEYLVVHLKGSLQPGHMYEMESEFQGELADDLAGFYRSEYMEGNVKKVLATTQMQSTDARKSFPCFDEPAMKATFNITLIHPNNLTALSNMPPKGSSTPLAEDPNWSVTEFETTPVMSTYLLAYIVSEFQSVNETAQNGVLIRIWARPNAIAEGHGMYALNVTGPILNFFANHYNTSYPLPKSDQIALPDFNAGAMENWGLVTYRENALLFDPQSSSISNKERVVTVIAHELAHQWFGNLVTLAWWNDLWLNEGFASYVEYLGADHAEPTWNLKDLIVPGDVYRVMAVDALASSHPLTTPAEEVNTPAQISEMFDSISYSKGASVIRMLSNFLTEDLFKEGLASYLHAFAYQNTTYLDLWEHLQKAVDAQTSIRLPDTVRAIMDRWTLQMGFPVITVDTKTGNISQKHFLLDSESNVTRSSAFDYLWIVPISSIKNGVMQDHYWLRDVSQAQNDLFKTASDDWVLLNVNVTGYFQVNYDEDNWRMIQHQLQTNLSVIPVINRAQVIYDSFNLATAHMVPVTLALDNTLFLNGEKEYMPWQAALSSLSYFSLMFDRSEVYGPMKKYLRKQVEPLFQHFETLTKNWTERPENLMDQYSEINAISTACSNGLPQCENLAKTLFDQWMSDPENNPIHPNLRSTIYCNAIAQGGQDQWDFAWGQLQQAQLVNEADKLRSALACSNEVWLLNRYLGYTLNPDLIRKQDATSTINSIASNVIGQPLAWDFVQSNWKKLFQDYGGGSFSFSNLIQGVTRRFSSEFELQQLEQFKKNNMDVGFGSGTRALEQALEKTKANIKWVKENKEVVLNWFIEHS
Method in brief: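 Porcine kidney microsomal aminopeptidase (lyophilized, 15–25 units/mg protein), 6 µg/mL final, preincubated with inhibitor 10 min at room temperature. Substrate L-Leu-p-nitroanilide, 50 mM PBS pH 7.2, 37 °C. Inhibitor solutions in assay buffer adjusted to pH 7.5. IC50 as mean ± SD of three independent assays.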

IC50 [µM] | Compound
> 50 | CC[C@@H](C)[C@H](NC(=O)N[C@@H](CCCCNC(=O)OCc1ccccc1)C(=O)NO)C(=O)NO
14.5 | O=C(N[C@@H](CCCCNC(=O)OCc1ccccc1)C(=O)NO)N[C@@H](Cc1ccccc1)C(=O)NO
14.4 | CSCC[C@H](NC(=O)N[C@@H](CCCCNC(=O)OCc1ccccc1)C(=O)NO)C(=O)NO
> 50 | COC(=O)[C@H](CCCCNC(=O)OCc1ccccc1)NC(=O)N[C@H](C(=O)OC)C(C)C
> 50 | COC(=O)[C@H](CCCCNC(=O)OCc1ccccc1)NC(=O)N[C@@H](CC(C)C)C(=O)OC
> 50 | CC[C@@H](C)[C@H](NC(=O)N[C@@H](CCCCNC(=O)OCc1ccccc1)C(=O)OC)C(=O)OC
> 50 | COC(=O)[C@H](CCCCNC(=O)OCc1ccccc1)NC(=O)N[C@@H](Cc1ccccc1)C(=O)OC
> 50 | COC(=O)[C@H](CCCCNC(=O)OCc1ccccc1)NC(=O)N[C@@H](CCSC)C(=O)OC
> 50 | O=C(O)CNC(=O)N[C@@H](CCCCNC(=O)OCc1ccccc1)C(=O)O
> 50 | C[C@H](NC(=O)N[C@@H](CCCCNC(=O)OCc1ccccc1)C(=O)O)C(=O)O
> 50 | CC(C)[C@H](NC(=O)N[C@@H](CCCCNC(=O)OCc1ccccc1)C(=O)O)C(=O)O
> 50 | CC(C)C[C@H](NC(=O)N[C@@H](CCCCNC(=O)OCc1ccccc1)C(=O)O)C(=O)O
> 50 | CC[C@@H](C)[C@H](NC(=O)N[C@@H](CCCCNC(=O)OCc1ccccc1)C(=O)O)C(=O)O
> 50 | O=C(N[C@@H](CCCCNC(=O)OCc1ccccc1)C(=O)O)N[C@@H](Cc1ccccc1)C(=O)O
> 50 | CSCC[C@H](NC(=O)N[C@@H](CCCCNC(=O)OCc1ccccc1)C(=O)O)C(=O)O
20.4 | O=C(CNC(=O)N[C@@H](CCCCNC(=O)OCc1ccccc1)C(=O)NO)NO
19.9 | C[C@H](NC(=O)N[C@@H](CCCCNC(=O)OCc1ccccc1)C(=O)NO)C(=O)NO
4.51 | CC(C)C[C@H](NC(=O)N[C@@H](CCCCNC(=O)OCc1ccccc1)C(=O)NO)C(=O)NO
> 50 | COC(=O)[C@H](CCCCNC(=O)OCc1ccccc1)NC(=O)NCc1ccccc1
> 50 | COC(=O)[C@H](CCCCNC(=O)OCc1ccccc1)NC(=O)NCCc1ccccc1
> 50 | COC(=O)[C@H](CCCCNC(=O)OCc1ccccc1)NC(=O)NC(C)(C)C
16.4 | O=C(NCc1ccccc1)N[C@@H](CCCCNC(=O)OCc1ccccc1)C(=O)NO
> 50 | O=C(NCCc1ccccc1)N[C@@H](CCCCNC(=O)OCc1ccccc1)C(=O)NO
> 50 | CC(C)(C)NC(=O)N[C@@H](CCCCNC(=O)OCc1ccccc1)C(=O)NO
> 50 | COC(=O)CNC(=O)N[C@@H](CCCCNC(=O)OCc1ccccc1)C(=O)OC
> 50 | COC(=O)[C@H](C)NC(=O)N[C@@H](CCCCNC(=O)OCc1ccccc1)C(=O)OC
